In brackets after ≈: the same amount, converted by molar mass.
How the values were obtained:
[1] = test system: Mycobacterium tuberculosis; assay: Antibacterial activity against Mycobacterium tuberculosis H37Rv after 7 days by microplate alamar blue assay; type: functional; conditions: 168 h
Method in brief: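 MIC against H37Rv by MABA. Primary screen run at 0.02 to 5 μg/mL. Compounds retested at 0.002 to 0.5 μg/mL.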

[2] = test system: Vero; assay: Cytotoxicity against African green monkey Vero cells measured after 72 hrs by CellTiter 96 aqueous non-radioactive cell proliferation assay; type: cell-based; conditions: Chlorocebus sabaeus
Method in brief: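 Vero cells were exposed to compound, and cytotoxicity was reported as IC50 in µg/mL.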

[3] = Selectivity index, ratio of IC50 for African green monkey Vero cells to MIC>=90 for Mycobacterium tuberculosis H37Rv; type: toxicity; conditions: read-out: Selectivity Index
Method in brief: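 SI is Vero cell IC50 divided by MABA MIC against H37Rv, with MIC tested at 0.002 to 0.5 μg/mL.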

[4] = Tmax in Sprague-Dawley rat at 10 mg/kg, po by LC-MS/MS analysis; type: ADME, organism-based; conditions: in vivo
Method in brief: (§1)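 Rats received a single dose of compound, either intravenously at 2.5 mg/kg or orally at 10 mg/kg, in separate arms. Plasma parameters were AUC0-∞ (h*µg/L), Cmax (µg/L), Tmax, T1/2 and MRT (h). Oral bioavailability F (%) was derived from the oral and intravenous arms.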

[5] = AUC (0 to infinity) in Sprague-Dawley rat at 2.5 mg/kg, iv by LC-MS/MS analysis; type: ADME, organism-based; parameters: dose 2.5 mg/kg, route intravenous, time infinity; conditions: in vivo; method in brief: as §1
[6] = MRT (0 to infinity) in Sprague-Dawley rat at 10 mg/kg, po by LC-MS/MS analysis; type: ADME, organism-based; conditions: in vivo; method in brief: as §1
[7] = Half life in Sprague-Dawley rat at 10 mg/kg, po by LC-MS/MS analysis; type: ADME, organism-based; conditions: in vivo; method in brief: as §1
[8] = Cmax in Sprague-Dawley rat at 2.5 mg/kg, iv by LC-MS/MS analysis; type: ADME, organism-based; parameters: dose 2.5 mg/kg, route intravenous; conditions: in vivo; method in brief: as §1
[9] = Tmax in Sprague-Dawley rat at 2.5 mg/kg, iv by LC-MS/MS analysis; type: ADME, organism-based; conditions: in vivo; method in brief: as §1
[10] = MRT (0 to infinity) in Sprague-Dawley rat at 2.5 mg/kg, iv by LC-MS/MS analysis; type: ADME, organism-based; conditions: in vivo; method in brief: as §1
[11] = Half life in Sprague-Dawley rat at 2.5 mg/kg, iv by LC-MS/MS analysis; type: ADME, organism-based; conditions: in vivo; method in brief: as §1
[12] = Oral bioavailability in Sprague-Dawley rat at 10 mg/kg by LC-MS/MS analysis; type: ADME, organism-based; conditions: in vivo; method in brief: as §1
[13] = Cmax in Sprague-Dawley rat at 10 mg/kg, po by LC-MS/MS analysis; type: ADME, organism-based; parameters: dose 10 mg/kg, route oral; conditions: in vivo; method in brief: as §1
[14] = AUC (0 to infinity) in Sprague-Dawley rat at 10 mg/kg, po by LC-MS/MS analysis; type: ADME, organism-based; parameters: dose 10 mg/kg, route oral, time infinity; conditions: in vivo; method in brief: as §1

SMILES	MIC90 [1] [mg/L]	IC50 [2] [mg/L]	selectivity ratio [3]	other results
COc1ccn2nc(C)c(C(=O)NCc3ncc(-c4ccc(OC(F)(F)F)cc4)o3)c2c1	1.96 (≈ 4.39 µM)			
COc1ccn2nc(C)c(C(=O)NCc3nnc(-c4ccc(OC(F)(F)F)cc4)o3)c2c1	> 5			
COc1ccn2nc(C)c(C(=O)NCc3ccc(-c4ccc(OC(F)(F)F)cc4)s3)c2c1		> 50	> 25000	
COc1ccn2nc(C)c(C(=O)NCc3ccc(-c4ccc(OC(F)(F)F)cc4)c(C(F)(F)F)c3)c2c1		11.6 (≈ 22.2 µM)	402	
COc1ccn2nc(C)c(C(=O)NCc3ccc(-c4ccc(OC(F)(F)F)cc4)cc3C(F)(F)F)c2c1	> 5			
COc1ccn2nc(C)c(C(=O)NCc3ccc(-c4ccc(OC(F)(F)F)cc4)cc3C)c2c1	0.57 (≈ 1.21 µM)			
COc1ccn2nc(C)c(C(=O)NCc3ncc(-c4ccc(OC(F)(F)F)cc4)[nH]3)c2c1	> 5			
COc1ccn2nc(C)c(C(=O)NCc3ccc(-c4ccc(OC(F)(F)F)cc4)cc3F)c2c1		> 50	> 7140	
COc1ccn2nc(C)c(C(=O)NCc3ccc(-c4ccc(OC(F)(F)F)cc4)nc3)c2c1		28.4 (≈ 62.2 µM)	535	
COc1ccn2nc(C)c(C(=O)NCc3ccc(-c4ccc(OC(F)(F)F)cc4)c(F)c3)c2c1		> 50	> 25000	
COc1ccn2nc(C)c(C(=O)NCc3ccc(-c4ccc(OC(F)(F)F)cc4)c(C)c3)c2c1		3.15 (≈ 6.71 µM)	242	
COc1nc2ccc(Br)cc2cc1[C@@H](c1ccccc1)[C@@](O)(CCN(C)C)c1cccc2ccccc12 [BEDAQUILINE]	0.02 to 0.03 (≈ 0.036 to 0.054 µM)	> 10	> 500	
CO[C@H]1/C=C/O[C@@]2(C)Oc3c(C)c(O)c4c(O)c(c(/C=N/N5CCN(C)CC5)c(O)c4c3C2=O)NC(=O)/C(C)=C\C=C\[C@H](C)[C@H](O)[C@@H](C)[C@@H](O)[C@@H](C)[C@H](OC(C)=O)[C@@H]1C [RIFAMPIN]		> 100	> 12500	
NNC(=O)c1ccncc1 [ISONIAZID]	0.239 to 0.48 (≈ 1.74 to 3.5 µM)			
COc1ccn2nc(C)c(C(=O)NCc3ccc(-c4ccc(OC(F)(F)F)cc4)cn3)c2c1		> 50	> 25000	Tmax [4]: 4.67 h; AUC(0-inf) [5]: 9 µg·h/mL; MRT inf [6]: 8.21 h; half-life [7]: 5.1 h; Cmax [8]: 4.15 µg/mL; Tmax [9]: 4.8 min; MRT inf [10]: 4.02 h; half-life [11]: 3.49 h; bioavailability [12]: 41%; Cmax [13]: 1.43 µg/mL; AUC(0-inf) [14]: 15.6 µg·h/mL
COc1ccn2nc(C)c(C(=O)NCc3ccc(-c4ccc(OC(F)(F)F)cc4)cc3OC)c2c1	0.28 (≈ 0.577 µM)			
COc1ccn2nc(C)c(C(=O)NCc3ccc(-c4ccc(OC(F)(F)F)cc4)c(OC)c3)c2c1		11.8 (≈ 24.3 µM)	1680	
COc1ccn2nc(C)c(C(=O)NCc3cn(-c4ccc(OC(F)(F)F)cc4)nn3)c2c1	> 5			
COc1ccn2nc(C)c(C(=O)NCc3cnc(-c4ccc(OC(F)(F)F)cc4)s3)c2c1	0.53 (≈ 1.15 µM)			
CC(=O)NC[C@H]1CN(c2ccc(N3CCOCC3)c(F)c2)C(=O)O1 [LINEZOLID]	1.25 to 3.27 (≈ 3.72 to 9.69 µM)			

— ChEMBL document CHEMBL4400576, “Identification of Pyrazolo[1,5-a]pyridine-3-carboxamide Diaryl Derivatives as Drug Resistant Antituberculosis Agents” (ACS Med Chem Lett, 2019)
